Data on 2 molecules can be found in publication PMC8204096 (Clinical & Translational Immunology, 2021).

Where two headings read alike, the source gives them in different places.

Data set [1] concerns B cells in human whole blood. Briefly: Anti-IgD-induced B-cell activation. The conditions noted are these: read-out: IC50, B-cell activation in whole blood, stimulated cells. It counts as cell-based.
The target in a further data set is BTK (Mus musculus, UniProt P35991). Nature of the data set: in vivo.
In another data set the test system is purified human B cells. Nature of the data set: Human B-cell proliferation. The data set is classed as cell-based. Conditions: 100 nM added at time of activation; TLR9 or anti-IgM/CD40L with IL-4 or IL-21. A digest of the protocol:
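Healthy-donor B cells were enriched untouched and labelled with CFSE. Stimuli were CpG ODN 2006, or F(ab′)2 anti-IgM (1 µg mL−1), or anti-IgM/MEGACD40L (1 μg mL−1) with IL-4 or IL-21 (each 20 ng mL−1). Cells were cultured with or without 100 nm test compound in serum-free X-VIVO 10 for 3–5 days, then analysed by flow cytometry.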

Data set [2] relates to CD4+ and CD8+ T cells from human PBMCs. Nature of the data set: Anti-CD3/anti-CD28-mediated T-cell activation counter-screen. The conditions noted are these: anti-CD3 and anti-CD28 overnight, concentrations up to 10 μM. It counts as cell-based. A digest of the protocol: (§1)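 Human PBMCs were pre-treated for 30 min with titrating concentrations of test compound. They were then stimulated overnight at 37°C with soluble anti-CD28 (CD28.2, 5 μg mL−1) and plate-bound anti-CD3 (HIT3a, 0.5 µg mL−1). CD69 on CD4+ and CD8+ T cells and on CD19+ B cells was measured by flow cytometry.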
On the technique in general: A counterscreen serves to expose hits that act by an unwanted route or on another target.

In data set [3] the test system is CD19+ B cells from human PBMCs. Nature of the data set: Antigen-independent B-cell activation by anti-CD3/anti-CD28-activated T cells. The data set is classed as cell-based. A digest of the protocol: as §1
The subject of data set [4] is basophils in human whole blood. Briefly: FcεR-mediated basophil degranulation. It counts as cell-based. Conditions: read-out: IC50, anti-IgE-mediated basophil degranulation (CD63).
For data set [5], the system named is splenic germinal center B cells. Briefly: Sheep red blood cell thymus-dependent immunisation model. The data set is classed as in vivo. The conditions noted are these: mouse, 8 days BID, all doses tested. A digest of the protocol:
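Mice were dosed orally BID at 10 mL kg−1 with test compound or vehicle from day 1 to day 9. On day 2 they received washed sheep red blood cells i.p. (2 × 10⁹ cells). Spleens were collected on day 9, 3 h after the last dose. Germinal centre B cells (CD3−CD19+B220+CD38lowGL7+CD95+) were enumerated by flow cytometry, with 8–20 mice per group.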

Data set [6] has as its system CD19+ B cells from human PBMC. Nature of the data set: Anti-IgD-induced B-cell activation. It counts as cell-based. Conditions: read-out: IC50, CD69 induction on B cells. A digest of the protocol: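 PBMCs from healthy donors were isolated by density gradient. They were incubated for 30 min with titrating concentrations of test compound or DMSO, then stimulated overnight at 37°C with rabbit F(ab′)2 anti-human IgD (5 μg mL−1). After Fc block and staining for 30 min on ice, the frequency of CD69+ cells among CD19+ B cells was measured by flow cytometry.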

Data set [7] relates to B cells in whole blood of dosed healthy individuals. Nature of the data set: Phase 1. The data set is classed as in vivo, human. A digest of the protocol: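 Heparinised whole blood from trial participants (test compound or placebo, BID) was stimulated with 0.1 μg mL−1 dextran-conjugated anti-IgD (IA6-2) for 18–24 h at 37°C/5% CO2. Samples were stained for CD19 and CD69, RBC-lysed and fixed. CD69 on CD19+, CD27− and CD27+ B cells was standardised with MESF beads. Inhibition was calculated relative to pre-dose samples.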

In data set [8] the test system is B cells in mouse whole blood. Briefly: Anti-IgD-induced B-cell activation. It counts as cell-based. The conditions noted are these: read-out: IC50, CD62L downregulation on B cells.
Data set [9] relates to mouse splenic B cells and OTII CD4+ T cells. Nature of the data set: BCR-mediated antigen presentation to T cells. The data set is classed as cell-based. Conditions: read-out: IC50, BCR-mediated antigen presentation to OVA323-339-specific T cells (T-cell proliferation).
Data set [10] deals with NP-specific IgM antibody titres. Nature of the data set: NP-Ficoll T cell-independent. It counts as in vivo. The conditions noted are these: mouse, oral BID for 10 days.
Data set [11] relates to B220+ mouse splenic B cells. Nature of the data set: Anti-IgM-induced B-cell activation. The data set is classed as cell-based. The conditions noted are these: read-out: IC50, CD69 induction on B cells. In a few lines:
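Splenic B cells were bead-isolated from OTII mice and pre-treated with test compound for 30 min at 37°C. They were incubated on ice with biotinylated goat F(ab′)2 anti-mouse IgM (10 μg mL−1, 15 min), then OVA-conjugated anti-biotin (10 min), with compound present throughout. They were co-cultured with dye-labelled CD4+ T cells for 72 h at 37°C. The frequency of CD69+ B220+ B cells was measured by flow cytometry.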

[12] abbreviates: Homo sapiens, B-cell, read-out: average (± SD) CD69 inhibition at 24 h post-last dose.
Setting [13] is: Homo sapiens, B-cell, read-out: pre-dose average CD69 inhibition in naïve B cells.

BTK, sequence (P35991 whole entry): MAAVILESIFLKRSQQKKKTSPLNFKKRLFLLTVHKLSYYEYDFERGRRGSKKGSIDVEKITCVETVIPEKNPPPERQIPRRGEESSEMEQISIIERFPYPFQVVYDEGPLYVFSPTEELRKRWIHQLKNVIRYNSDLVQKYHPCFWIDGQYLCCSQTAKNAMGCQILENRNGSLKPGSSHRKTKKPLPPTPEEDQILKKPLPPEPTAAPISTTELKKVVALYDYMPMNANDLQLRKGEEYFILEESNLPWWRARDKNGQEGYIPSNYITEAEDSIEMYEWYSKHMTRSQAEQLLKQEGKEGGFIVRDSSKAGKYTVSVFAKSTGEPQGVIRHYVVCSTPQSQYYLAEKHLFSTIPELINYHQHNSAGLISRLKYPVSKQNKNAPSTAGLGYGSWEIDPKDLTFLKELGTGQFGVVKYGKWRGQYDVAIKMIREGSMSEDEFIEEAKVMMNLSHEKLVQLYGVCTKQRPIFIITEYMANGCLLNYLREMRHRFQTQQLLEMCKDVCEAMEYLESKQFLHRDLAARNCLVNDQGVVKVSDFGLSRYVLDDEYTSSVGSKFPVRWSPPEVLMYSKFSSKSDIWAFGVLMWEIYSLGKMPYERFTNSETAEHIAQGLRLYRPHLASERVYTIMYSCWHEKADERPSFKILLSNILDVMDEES

As for `Cc1cc(-c2ccnc(Nc3cnn(C)c3)n2)ccc1CNC(=O)N1CC(OC(C)C)C1` [BIIB068], in [1], the IC50 is 3500 nM.

Consider `Cn1cc(Nc2nccc(-c3ccc4c(c3)CN(C3COC3)CC[C@H]4NC(=O)c3cn(C(C)(C)C)nn3)n2)cn1` [BIIB091], for which the IC50 is 3.1 nM against BTK; 106 nM in data set [4]; 5.4 ± 0.5 nM in data set [6]; 40 ± 24 nM in [8]; 22 ± 8 nM in data set [9]; 16 ± 11 nM in data set [11]. Moreover, the “effect on B-cell proliferative responses” value in the data set on purified human B cells is reported as “potently blocked”. The “inhibition of CD4+ or CD8+ T-cell activation (CD69)” value in [2] is “did not inhibit”. Also, the “inhibition of T cell-dependent, antigen-independent B-cell activation (CD69)” value in [3] was “did not inhibit”. For the same molecule, in [5], the “frequency of total splenic B cells” value is recorded as “unchanged”. Further, in data set [7] (50 mg BID, 1 and 2 h post-dosing), the “inhibition of CD69 upregulation in naïve B cells” value is on record as “complete”. Also, in [7] (setting [12]), the inhibition at 50 mg is -5.8%. The results for the inhibition at 150 mg in data set [7] (setting [12]) and in data set [7] (setting [13]) were 19% and at least 90%, respectively. The figures for the inhibition at 300 mg in data set [7] (setting [12]) and in data set [7] (setting [13]) were -2.8% and at least 90%, respectively. The “ED50 for NP-specific IgM antibody titres” value in data set [10] was 1.95 mg/kg.

As a reminder, the inhibition is the drop in the measured response relative to a control, in per cent.
